For one data set, the system named is A549. Put plainly: Ratio of drug uptake in human A549 cells at 1 uM measured after 1 hr to drug uptake in human A549 cells at 1 uM incubated for 1 hr followed by compound washout and measured after 8 hrs. The format is ADME, cell-based. Particulars: a549, 1 µM. The gist of the method:
(§1)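 A549 cells plated at 1,000,000 per 25 cm2 dish, dosed after 24 h at 1 µM final (0.1% DMSO), 1 h at 37 °C. Harvested at once or 8 h after three washes with fresh medium. Ethanol extraction, LC-MS quantitation as pmol/mg protein (Bradford), converted to µM using 4 µL cell volume per mg protein. Mean ± SD, three experiments.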

The target of data set [1] is T1, Epidermal growth factor receptor (Homo sapiens, UniProt P00533). In words: Inhibition of wild type EGFR autophosphorylation in human A549 cells by Western blot analysis. Type of data set: cell-based. On the technique in general: In western blotting, separated proteins are transferred to a membrane and probed.
T1 sequence (P00533 whole entry): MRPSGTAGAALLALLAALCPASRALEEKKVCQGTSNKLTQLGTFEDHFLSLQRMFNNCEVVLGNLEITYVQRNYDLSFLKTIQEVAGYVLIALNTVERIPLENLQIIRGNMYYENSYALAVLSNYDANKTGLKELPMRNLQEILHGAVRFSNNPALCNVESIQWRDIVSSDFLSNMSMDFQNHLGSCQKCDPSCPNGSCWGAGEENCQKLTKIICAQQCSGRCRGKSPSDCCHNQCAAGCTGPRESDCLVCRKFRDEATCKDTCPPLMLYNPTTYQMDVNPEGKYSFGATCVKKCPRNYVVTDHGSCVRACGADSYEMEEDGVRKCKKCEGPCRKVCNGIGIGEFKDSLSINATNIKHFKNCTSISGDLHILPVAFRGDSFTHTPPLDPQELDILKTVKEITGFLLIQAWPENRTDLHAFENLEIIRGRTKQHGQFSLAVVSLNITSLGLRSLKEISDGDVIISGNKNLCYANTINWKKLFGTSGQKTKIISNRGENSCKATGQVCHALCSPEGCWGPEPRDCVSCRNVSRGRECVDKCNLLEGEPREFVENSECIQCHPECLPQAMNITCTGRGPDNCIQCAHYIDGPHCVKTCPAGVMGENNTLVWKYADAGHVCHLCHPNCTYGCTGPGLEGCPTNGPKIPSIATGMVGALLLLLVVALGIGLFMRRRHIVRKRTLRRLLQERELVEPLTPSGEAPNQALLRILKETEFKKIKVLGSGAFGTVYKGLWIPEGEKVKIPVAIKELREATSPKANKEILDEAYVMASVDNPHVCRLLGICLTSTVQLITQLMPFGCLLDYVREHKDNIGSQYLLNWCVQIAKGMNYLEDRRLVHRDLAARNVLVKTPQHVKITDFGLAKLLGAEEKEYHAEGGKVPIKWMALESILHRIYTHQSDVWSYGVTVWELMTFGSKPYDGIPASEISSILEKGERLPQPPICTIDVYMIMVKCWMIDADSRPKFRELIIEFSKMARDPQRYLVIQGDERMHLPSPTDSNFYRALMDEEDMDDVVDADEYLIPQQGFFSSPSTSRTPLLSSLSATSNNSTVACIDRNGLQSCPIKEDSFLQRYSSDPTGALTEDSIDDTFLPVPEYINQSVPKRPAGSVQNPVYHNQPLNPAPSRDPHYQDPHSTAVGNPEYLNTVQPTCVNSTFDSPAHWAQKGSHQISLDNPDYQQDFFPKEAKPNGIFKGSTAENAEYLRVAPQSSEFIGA
Data set [2] can be described thus: Drug uptake in human A549 cells at 1 uM incubated for 1 hr followed by compound washout and measured after 8 hrs by LC-MS analysis. Type of data set: ADME, cell-based. Particulars: a549, 1 h. The gist of the method: as §1
Data set [3] concerns the target T1, Epidermal growth factor receptor. The settings on record: A549, at 1 µM.
Data set [4] shares this target.
The target is the same in data set [5]. The settings on record: A549, at 1 µM. The source holds these as a separate data set.
In a further data set the test system is NCI-H1975. In words: cells. Type of data set: functional, cell-based. The settings on record: Homo sapiens, NCI-H1975, 72 h.
Data set [6] in a line: Drug uptake in human A549 cells at 1 uM after 1 hr by LC-MS analysis. The format is ADME, cell-based. The settings on record: a549, 1 h. Summed up:
as §1

The subject of data set [7] is Epidermal growth factor receptor (Homo sapiens), P00533 [L858R,T790M]. The settings on record: NCI-H1975, at 0.1 µM.
A short description of data set [8]: Cysteine reactivity in pH 10 CAPS buffer assessed as half life for cysteine-compound adduct formation at 10 uM after 24 hrs in presence of 100 molar excess cysteine by LC-MS analysis. Summed up: (§2)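 Compound at 10 µM added to freshly prepared 1 mM cysteine (1:100) in 50 mM CAPS pH 10, ionic strength 0.15 M with KCl; 37 °C; Cys-conjugate measured after 24 h by LC-MS in MRM mode. Half-life from LC-MS; conjugate peak area scaled to the 2-chloroacetamide conjugate set at 10,000.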

Data set [9] concerns Epidermal growth factor receptor (Homo sapiens), P00533 [L858R,T790M]. Particulars: NCI-H1975, at 1 µM.
Epidermal growth factor receptor (Homo sapiens), P00533 [L858R,T790M], sequence (P00533 whole entry T790M/L858R, looked up): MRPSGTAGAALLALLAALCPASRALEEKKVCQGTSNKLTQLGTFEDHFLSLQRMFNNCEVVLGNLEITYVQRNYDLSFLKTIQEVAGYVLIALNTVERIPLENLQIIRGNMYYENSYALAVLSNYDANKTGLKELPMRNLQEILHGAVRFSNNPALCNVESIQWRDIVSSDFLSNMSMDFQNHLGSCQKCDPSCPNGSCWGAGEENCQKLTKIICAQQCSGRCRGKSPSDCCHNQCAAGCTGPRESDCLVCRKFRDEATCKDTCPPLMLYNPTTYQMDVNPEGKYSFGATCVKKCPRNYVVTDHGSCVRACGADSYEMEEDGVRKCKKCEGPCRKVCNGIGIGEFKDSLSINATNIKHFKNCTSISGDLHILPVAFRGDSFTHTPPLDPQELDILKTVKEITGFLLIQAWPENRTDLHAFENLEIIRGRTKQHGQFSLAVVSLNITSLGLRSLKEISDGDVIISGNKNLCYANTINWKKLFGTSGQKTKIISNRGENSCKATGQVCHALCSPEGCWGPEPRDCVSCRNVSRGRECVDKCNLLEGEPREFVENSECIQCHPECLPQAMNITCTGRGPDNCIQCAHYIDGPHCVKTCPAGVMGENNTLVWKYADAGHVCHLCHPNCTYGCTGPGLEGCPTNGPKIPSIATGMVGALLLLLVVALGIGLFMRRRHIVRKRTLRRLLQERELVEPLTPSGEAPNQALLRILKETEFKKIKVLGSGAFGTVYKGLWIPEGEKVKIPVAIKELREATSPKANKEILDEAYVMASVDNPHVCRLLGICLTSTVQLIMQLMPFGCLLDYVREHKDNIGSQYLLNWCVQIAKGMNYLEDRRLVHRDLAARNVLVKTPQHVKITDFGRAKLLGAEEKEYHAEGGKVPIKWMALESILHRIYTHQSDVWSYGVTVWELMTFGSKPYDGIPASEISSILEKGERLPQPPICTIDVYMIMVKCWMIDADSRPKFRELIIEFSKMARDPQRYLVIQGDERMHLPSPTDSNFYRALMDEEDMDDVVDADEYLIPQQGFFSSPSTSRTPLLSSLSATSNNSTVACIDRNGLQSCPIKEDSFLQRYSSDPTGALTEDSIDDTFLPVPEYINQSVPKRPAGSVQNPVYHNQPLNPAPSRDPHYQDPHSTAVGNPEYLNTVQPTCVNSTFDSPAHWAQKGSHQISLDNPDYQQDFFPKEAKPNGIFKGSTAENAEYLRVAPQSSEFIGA
Data set [10] is described as follows: Cysteine reactivity in pH 10 CAPS buffer assessed as peak area for cysteine-compound adduct formation at 10 uM after 24 hrs in presence of 100 molar excess cysteine by LC-MS analysis relative to 2-chloro-N-(4-((3-chloro-4-fluorophenyl)amino)-7-ethoxyquinazolin-6-yl)acetamide. Summed up: as §2

Structures are written as SMILES. A value given as a limit tells only on which side of the number the result lay.

Take `CCOc1cc2ncnc(Nc3ccc(F)c(Cl)c3)c2cc1NC(=O)CO`: the Ratio with A549 amounted to 120. Also, the IC50 is 27 nM in data set [1], 0.34 nM in [4] and more than 10000 nM in the data set with NCI-H1975. Besides, the Drug uptake in data set [2] stood at 1.1 µM; in [6], 132 µM. The inhibition in data set [3] is 90%; in [5] it was 77%; in data set [7], 0%; in [9], 0%. In addition, in [8], the T1/2 is more than 24 h.

As for `COc1cc2ncnc(Nc3ccc(F)c(Cl)c3)c2cc1OCCCN1CCOCC1` [GEFITINIB], the Drug uptake in data set [2] came out at 2.4 µM; in [6] it was 271 µM.

As to `CCOc1cc2ncnc(Nc3ccc(F)c(Cl)c3)c2cc1NC(=O)COC(C)=O`, the 50% inhibitory concentration (IC50) in data set [1] came to 34 nM; in data set [4], 0.52 nM; in the data set on NCI-H1975 it was 3400 nM. The Drug uptake in data set [2] was less than 0.05 µM; in [6] it was 5.8 µM. Also, the inhibition amounted to 97% in data set [3], 75% in data set [5], 27% in [7] and 68% in [9]. In addition, the Activity in data set [10] came out at 0.64 a.u. In addition, the T1/2 in data set [8] stood at 23.3 h.

Consider `CCOc1cc2ncnc(Nc3ccc(F)c(Cl)c3)c2cc1NC(=O)COC(=O)c1c(C)cccc1C`, for which the values for the half-maximal inhibitory concentration (IC50) (in data set [1]; with NCI-H1975) were 44 nM and 6100 nM, respectively. Further, the inhibition in data set [3] stood at 97%; in [5], 97%; in data set [7], 20%; in data set [9], 16%. Besides, the Activity in data set [10] was 5 a.u. Moreover, the T1/2 in data set [8] was more than 24 h.

Take `CCOc1cc2ncnc(Nc3ccc(F)c(Cl)c3)c2cc1NC(=O)COC(=O)c1ccccc1`: the 50% inhibitory concentration (IC50) was 25 nM in data set [1] and 8300 nM in the data set on NCI-H1975. Further, the inhibition was 88% in data set [3], 89% in [5], 0.5% in data set [7] and 43% in data set [9]. Besides, the Activity in data set [10] turned out to be 11 a.u. In addition, in data set [8], the T1/2 is more than 24 h.

Regarding `C=CC(=O)Nc1cc(Nc2nccc(-c3cn(C)c4ccccc34)n2)c(OC)cc1N(C)CCN(C)C` [OSIMERTINIB], the IC50 with NCI-H1975 was […].

The term IC50 denotes the concentration that gives 50% inhibition. A lower IC50 goes with greater potency in that assay. Broadly, the inhibition is the change of the read-out against control, counted positive when it falls. High values mean strong suppression, low ones little suppression.
